# Test results as given in ChEMBL document CHEMBL4359895, “Discovery and biological evaluation of darolutamide derivatives as inhibitors and down-regulators of wild-type AR and the mutants” (Eur J Med Chem, 2019).
# pIC50: −log10 of the molar value. The source made the active and inactive calls. No cut-off for these calls is given here.
# Key:
# [1] = Solubility of compound in PBS incubated for 24 hrs by HPLC analysis; assay type: physicochemical
# Procedure, shortened: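 Solubility determined in PBS at 25 ℃ by the saturation shake-flask method. Quantified against calibration curves.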
# [2] = Stability of compound in nutrient medium with fetal bovine serum and antibiotic incubated for 6 days by HPLC analysis; conditions: 144 h
# CWR22R = test: Antiproliferative activity against human 22Rv1 expressing AR assessed as reduction in cell viability incubated for 6 days by CCK-8 assay; assay type: functional, cell-based; conditions: 22Rv1, 144 h
# Procedure, shortened: (§1)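 Cell proliferation assay run on LNCaP/AR, VCaP, 22Rv1, PC-3 and L-02 cells, with PC-3 and L-02 serving as AR-independent toxicity controls. IC50 fitted in GraphPad Prism 5 as the mean of at least two experiments, each in duplicate. Deviations under 35%.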
# PC-3 = test: Cytotoxicity against human PC3 assessed as reduction in cell viability incubated for 6 days by CCK-8 assay; assay type: cell-based; conditions: PC-3, 144 h; procedure, shortened: as §1
# [3] = biological target: Bromodomain-containing protein 4 (Homo sapiens) (UniProt O60885); test: Inhibition of BRD4 (unknown origin) by alpha-screen assay
# VCaP [4] = test: Antiproliferative activity against human VCaP expressing AR assessed as reduction in cell viability at 30 uM incubated for 6 days by CCK-8 assay relative to control; conditions: 144 h, read-out: INH
# LNCaP [5] = test: Antiproliferative activity against human LNCAP expressing AR assessed as reduction in cell viability incubated for 6 days by CCK-8 assay; assay type: functional, cell-based; conditions: 144 h; procedure, shortened: as §1
# VCaP [6] = test: Antitumor activity against castration-resistant human VCaP cells xenografted in BALB/c mouse assessed as tumor growth inhibition at 30 mg/kg, po administered for 40 days; assay type: functional; conditions: 960 h, read-out: TGI
# Procedure, shortened: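 Castration-resistant VCaP xenografts grown in male BALB/c nude mice. Animals dosed once daily for 40 days alongside a vehicle group. Tumor volume tracked over time, with tumor weights taken at end. Reported as tumor growth inhibition, mean ± SEM, N = 8-9 per group.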
# L02 = test: Cytotoxicity against human L02 assessed as reduction in cell viability incubated for 6 days by CCK-8 assay; assay type: cell-based; conditions: L02, 144 h; procedure, shortened: as §1
# LNCaP [7] = test: Inhibition of AR protein expression in human LNCAP cells at 20 uM incubated for 24 hrs by Western blot analysis; assay type: functional, cell-based
# Procedure, shortened: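 LNCaP cells treated with 20 µM compound or DMSO for 24 h. AR-full protein detected by western blot with tubulin as loading control, then quantified by ImageJ grayscale analysis.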
# [8] = biological target: T1, Androgen receptor (Homo sapiens) (UniProt P10275); test: Inhibition of AR in human HEK293 cells assessed as decrease in receptor transactivation at 10 uM incubated for 24 hrs by dual luciferase reporter gene assay; assay type: cell-based
# T1 sequence (whole entry): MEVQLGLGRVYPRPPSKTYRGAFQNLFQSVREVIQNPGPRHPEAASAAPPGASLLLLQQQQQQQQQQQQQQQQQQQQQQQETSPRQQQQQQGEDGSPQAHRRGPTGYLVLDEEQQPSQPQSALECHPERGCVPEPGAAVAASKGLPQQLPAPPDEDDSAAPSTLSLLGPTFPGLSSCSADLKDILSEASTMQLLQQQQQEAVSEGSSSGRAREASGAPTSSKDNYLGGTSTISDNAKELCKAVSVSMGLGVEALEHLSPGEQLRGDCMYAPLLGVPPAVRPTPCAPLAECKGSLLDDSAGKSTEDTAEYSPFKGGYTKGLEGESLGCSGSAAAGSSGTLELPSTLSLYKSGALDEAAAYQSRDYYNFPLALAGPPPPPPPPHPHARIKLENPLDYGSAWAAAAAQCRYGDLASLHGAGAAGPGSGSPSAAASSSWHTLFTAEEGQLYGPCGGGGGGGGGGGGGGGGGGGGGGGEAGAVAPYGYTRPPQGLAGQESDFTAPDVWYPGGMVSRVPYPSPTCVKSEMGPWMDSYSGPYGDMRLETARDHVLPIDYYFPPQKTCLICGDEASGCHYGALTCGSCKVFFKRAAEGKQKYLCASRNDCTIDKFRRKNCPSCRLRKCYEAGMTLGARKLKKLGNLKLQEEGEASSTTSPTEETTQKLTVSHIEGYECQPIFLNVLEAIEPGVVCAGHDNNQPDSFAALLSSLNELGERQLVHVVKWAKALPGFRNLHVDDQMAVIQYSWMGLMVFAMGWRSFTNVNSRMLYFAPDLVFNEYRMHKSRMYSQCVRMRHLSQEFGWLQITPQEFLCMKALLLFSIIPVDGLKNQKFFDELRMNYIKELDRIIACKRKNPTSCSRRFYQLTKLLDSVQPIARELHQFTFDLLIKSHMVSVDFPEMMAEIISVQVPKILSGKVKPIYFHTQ
# Procedure, shortened: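 HEK 293 cells transiently co-transfected with wt-AR expression vector and an androgen-responsive luciferase reporter construct. Cells given 2 nM testosterone plus 10 µM test compound (final concentrations). Read-out by luciferase, mean ± SD, n = 3.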
# VCaP [9] = test: Antiproliferative activity against human VCaP expressing AR assessed as reduction in cell viability incubated for 6 days by CCK-8 assay; assay type: functional, cell-based; conditions: 144 h; procedure, shortened: as §1
Structure (SMILES),solubility at 24 h [1] [µM],Stability [2],pIC50 (CWR22R),pIC50 (PC-3),inhibition [3],inhibition at 30 µM (VCaP [4]) [%],pIC50 (LNCaP [5]),inhibition in vivo at 30 mg/kg (VCaP [6]) [%],pIC50 (L02),inhibition (LNCaP [7]),inhibition [8],pIC50 (VCaP [9])
CC(O)c1cc(C(=O)N[C@@H](C)Cn2ccc(-c3ccc(C#N)c(Cl)c3)n2)[nH]n1 (stereo not given in full) [DAROLUTAMIDE],223,Stable,–,–,–,–,–,–,–,–,–,–
CNC(=O)c1ccc(N2C(=S)N(c3ccc(C#N)c(C(F)(F)F)c3)C(=O)C2(C)C)cc1F [ENZALUTAMIDE],–,–,< 4.52,< 4.52,inactive,50,6.72,43,–,–,–,–
CC(O)c1cc(C(=O)N[C@@H](C)Cn2ccc(-c3ccc(C#N)c(Cl)c3)n2)n[nH]1 (stereo not given in full) [DAROLUTAMIDE],–,–,< 4.52,< 4.52,inactive,–,5.78,–,< 4.52,–,–,–
C[C@@H](Cn1ccc(-c2ccc(C#N)c(Cl)c2)n1)Nc1ncnc2ccccc12,–,–,5.36,< 4.52,–,–,6.29,–,4.89,Active,Active,5.88
